Measurements from different studies.
Each line is one published result; the experiments were not run side by side.
Effect on: enzyme activity
Action: inhibitor
rep main protease: Replicase polyprotein 1ab, main protease (rep, Severe acute respiratory syndrome coronavirus 2, UniProt P0DTD1)
rep papain-like protease: Replicase polyprotein 1ab, papain-like protease (rep, Severe acute respiratory syndrome coronavirus 2, UniProt P0DTD1)

For `COc1ccc(OC)c2c1C(=O)C=CC2=O`, the inhibition was 75.1% (rep main protease; 1 µM).
The inhibition of `O=C(NC[C@H](NC(=O)c1cn[nH]c1-c1ccccn1)c1ccc2ccccc2c1)c1cn[nH]c1` is reported as 10.7% (rep main protease; 5 µM).
For `Cc1ccc(-n2cccc2)c(NC(=O)Nc2ccccc2C(F)(F)F)c1`, the inhibition was 11.4% (rep main protease; 20 µM).
`COc1cc(C)cc2c1C(=O)C=CC2=O` has an inhibition of 75.6% (rep main protease; 1 µM).
With `O=c1c(O)c(-c2cc(O)c(O)c(O)c2)oc2cc(O)ccc12` the inhibition was 94.9% (rep main protease; 20 µM).
The inhibition of `O=C1C=CC(=O)c2ccccc21` is reported as 97.7% (rep main protease; 10 µM).
`Clc1nc2ccccc2cc1/C=N\c1ccc(-c2nc3ccccc3[nH]2)cc1` gave an inhibition of 25.3% (rep papain-like protease; 100 µM).
With `C[C@@H]1O[C@@H](OC[C@H]2O[C@@H](OCCc3ccc(O)c(O)c3)[C@H](OC(=O)/C=C/c3ccc(O)c(O)c3)[C@@H](O)[C@@H]2O)[C@H](O)[C@H](O)[C@H]1O` the inhibition was 2.5% (rep papain-like protease; 50 µM).
With `O=C(NC[C@H](NC(=O)c1cncc2sccc12)c1ccc2ccccc2c1)c1cocn1` the inhibition was 19.1% (rep main protease; 5 µM).
For `Cc1cc(NC(=O)c2cc3c(=O)n4cccc(C)c4nc3n2C)ccc1Br`, the inhibition was 59% (rep main protease; 100 µM).
`CC(=O)N[C@H](CCCCN)C(=O)N[C@H](Cc1c[nH]c2ccccc12)C(=O)N[C@H](CO)C(=O)N[C@H](Cc1ccc(O)cc1)C(=O)N[C@H](CCC(N)=O)C(=O)N1CCC[C@@H]1C(=O)N[C@@H](C(=O)N[C@H](Cc1c[nH]c2ccccc12)C(=O)N[C@H](CC(=O)O)C(=O)N[C@H](Cc1c[nH]c2ccccc12)C(=O)N[C@@H](C(=O)N[C@H](Cc1c[nH]c2ccccc12)C(=O)N[C@H](CO)C(=O)N[C@H](CCC(=O)O)C(=O)N[C@H](Cc1c[nH]cn1)C(=O)N[C@H](C)C(=O)N[C@H](CCCNC(=N)N)C(N)=O)[C@H](C)O)[C@H](C)O` gave an inhibition of 100% (rep main protease; fluorescence; 140 µM).
`O=c1[nH]c(CCl)nc2sc3c(c12)CCCC3` has an inhibition of 29.2% (rep main protease; 20 µM).
`CCC(=O)Oc1cccc2c1C(=O)C=CC2=O` gave an inhibition of 96.5% (rep main protease; 1 µM).
With `CC[C@H](NC(=O)OCc1ccccc1)C(=O)N[C@H](C(=O)N[C@@H](Cc1ccccc1)C(=O)N(C)N(C#N)CCC(N)=O)C(C)(C)C` the inhibition was 100% (rep main protease; fluorescence; 50 µM, pH 7.2).
For `O=C(O)c1cc(O)c2c(c1)[C@H]([C@H]1c3cc(C(=O)O)cc(O)c3C(=O)c3c(O[C@@H]4O[C@H](CO)[C@@H](O)[C@H](O)[C@H]4O)cccc31)c1cccc(O[C@@H]3O[C@H](CO)[C@@H](O)[C@H](O)[C@H]3O)c1C2=O`, the inhibition was 100% (rep main protease; 20 µM).
For `O=C1CC(c2c(O)cccc2O)Oc2cc(O)cc(O)c21` (stereo not drawn), the inhibition was 26.5% (rep main protease; 20 µM).
For `O=c1cc(-c2ccccc2)oc2cc(O)c(O)c(O)c12`, the inhibition was 87% (rep main protease; 10 µM).
`Cc1ccc(NC(=O)c2cc3c(=O)n4cccc(C)c4nc3n2C)cc1Cl` gave an inhibition of 37% (rep main protease; 100 µM).
For `O=C(O)/C=C/c1ccc(O)c(O)c1`, the inhibition was under 25% (rep main protease; FRET; 10 µM, 10 min).
The inhibition of `N#CC(c1ccc2c(c1)OCO2)N(Cc1ccccc1)C(=O)c1sc2ccccc2c1Cl` (stereo not drawn) is reported as 8.09% (rep main protease; 20 µM).
For `COc1c(-c2ccc(O)c(CC=C(C)C)c2)oc2cc(O)cc(O)c2c1=O`, the inhibition was 16.9% (rep main protease; 8 µM).
For `Cc1ccc(NC(=O)Nc2cccnc2)cc1Cl`, the inhibition was -7.73% (rep main protease; 20 µM).
`Cn1c(C(=O)Nc2ccc3c(c2)OCCO3)cc2c(=O)n3ccccc3nc21` gave an inhibition of 31% (rep main protease; 1 µM).
The inhibition of `Cc1cccc2cc(/C=N\c3ccc(-c4nc5ccccc5[nH]4)cc3)c(Cl)nc12` is reported as 10.1% (rep papain-like protease; 10 µM).
`COc1cccc2c1C(=O)C(C(C)=O)=CC2=O` has an inhibition of 35.2% (rep main protease; 0.1 µM).
For `O=C(O)[C@H]1O[C@@H](Oc2cc3oc(-c4ccc(O)cc4)cc(=O)c3c(O)c2O)[C@H](O)[C@@H](O)[C@@H]1O`, the inhibition was 76.8% (rep main protease; 100 µM).
With `O=C(O)c1ccc(O)c(O)c1` the inhibition was under 25% (rep main protease; FRET; 10 µM, 10 min).
`COc1cc(C[C@@H](C)[C@@H](C)Cc2cc(O)c(OC)c(OC)c2)cc(O)c1OC` has an inhibition of 51.4% (rep papain-like protease; FRET; 8 µM).
`COc1c(O)cc(O)c2c(=O)cc(-c3ccccc3)oc12` has an inhibition of 52% (rep papain-like protease; 50 µM).
For `O=C(Nc1ccccc1)Nn1cnnc1`, the inhibition was -7.8% (rep main protease; 20 µM).
`CC(C)C[C@H](NC(=O)[C@@H](NC(=O)OCc1ccccc1)C(C)(C)C)C(=O)N(C)N(C#N)CCC(N)=O` gave an inhibition of 100% (rep main protease; fluorescence; 50 µM, pH 7.2).
`Clc1nc2ccccc2cc1/C=N\c1ccc(Br)nc1` has an inhibition of 3.5% (rep papain-like protease; 10 µM).
`COc1ccc(/C=C\C(=O)NC(=S)Nc2ccc(S(=O)(=O)NC(N)=O)cc2)cc1OC` has an inhibition of 0% (rep main protease; 100 µg/mL).
The inhibition of `O=C(O)[C@H]1O[C@@H](Oc2cc3oc(-c4ccccc4)cc(=O)c3c(O)c2O)[C@H](O)[C@@H](O)[C@@H]1O` is reported as 97.6% (rep main protease; 100 µM).
`Cc1cc(OCc2ccccc2)c2c(c1)C(=O)C=CC2=O` has an inhibition of 91.1% (rep main protease; 1 µM).
`NC(=O)CSc1nnc2c3ccccc3nc(-c3ccc(F)cc3)n12` gave an inhibition of 20.1% (rep main protease; 20 µM).
The inhibition of `Cc1cccn2c(=O)c3cc(C(=O)Nc4ccc(N(C)C)cc4)n(C)c3nc12` is reported as 64% (rep main protease; 1 mM).
The inhibition of `N#CSc1cc(SC#N)c(N)nc1N` is reported as 98.8% (rep main protease; 20 µM).
`O=C(CCc1ccc(O)cc1)c1c(O)cc(O)cc1O[C@@H]1O[C@H](CO)[C@@H](O)[C@H](O)[C@H]1O` gave an inhibition of 25 to 50% (rep main protease; FRET; 10 µM, 10 min).
The inhibition of `CC1=C2CC(C(=O)N[C@@H]3CN(C(=O)c4cc5ccccc5o4)Cc4nccn4C3)=CN=C2NN1` is reported as 11.3% (rep main protease; 5 µM).
For `Cn1c(C(=O)Nc2ccc(Cl)cc2)cc2c(=O)n3ccccc3nc21`, the inhibition was 72% (rep main protease; 1 mM).
`O=C(Oc1cncc(Cl)c1)c1ccc2[nH]c3c(c2c1)CCCC3` gave an inhibition of 100% (rep main protease; fluorescence; 10 µM, pH 7.2).
